Here are results for seven molecules from ChEMBL document CHEMBL1153905, “Functionalized 3-benzylidene-indolin-2-ones: inducers of NAD(P)H-quinone oxidoreductase 1 (NQO1) with antiproliferative activity” (Bioorg Med Chem, 2009).

Data set [1] addresses T1, CYP1A1 (Mus musculus, UniProt P00184).
T1 sequence (P00184 whole entry): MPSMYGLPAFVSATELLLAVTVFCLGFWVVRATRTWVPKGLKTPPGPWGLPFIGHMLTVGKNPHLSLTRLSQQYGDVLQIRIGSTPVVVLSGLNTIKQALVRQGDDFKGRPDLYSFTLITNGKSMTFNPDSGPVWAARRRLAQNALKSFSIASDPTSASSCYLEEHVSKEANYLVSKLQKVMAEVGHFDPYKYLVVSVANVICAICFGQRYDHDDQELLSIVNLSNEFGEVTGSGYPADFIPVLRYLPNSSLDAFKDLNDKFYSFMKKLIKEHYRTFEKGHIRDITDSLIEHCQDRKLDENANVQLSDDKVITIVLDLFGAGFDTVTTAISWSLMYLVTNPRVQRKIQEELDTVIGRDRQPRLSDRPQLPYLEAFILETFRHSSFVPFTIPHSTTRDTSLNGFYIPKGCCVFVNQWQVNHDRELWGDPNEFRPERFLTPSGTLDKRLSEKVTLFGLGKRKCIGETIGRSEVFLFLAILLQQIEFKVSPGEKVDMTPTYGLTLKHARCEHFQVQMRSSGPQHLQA
Nature of the data set: Induction of CYP1A1 activity in mouse Hepa-1c1c7 cells assessed as induction ratio at 0.05 uM after 48 hrs by EROD assay relative to control. The data set is classed as ADME, cell-based. The procedure, abridged: (§1)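 About 10,000 Hepa1c1c7 cells/well cultured 24 h, then compound (0.5% DMSO final) for 48 h, at roughly 4 × the concentration doubling NQO1 activity. After PBS wash, cells given 5 µM 7-ethoxyresorufin plus 2 mM salicylamide, 37 °C, 40 min; resorufin fluorescence ex 530/em 590 nm, corrected for compound fluorescence. Ratio = (treated − blank)/(DMSO control − blank); mean ± SD, n = 3.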

For data set [2], the system named is HCT-116. Kind of data set: Cell cycle arrest in human HCT116 cells released from G2 block assessed as accumulation at G1 phase at 15 uM after 24 hrs by flow cytometry. The class given is functional. (In flow cytometry, cells or beads pass a laser one at a time.)
Data set [3] deals with MCF7. Nature of the data set: Selectivity ratio of IC50 for human CCL186 cells to IC50 for human MCF7 cells. The procedure, abridged: (§2)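 MTT assay. MCF7 and CCL186 cells were grown in EMEM/10% FBS, HCT116 in McCoy's 5A/10% FBS. Seeding was 10,000 (MCF7), 4000 (HCT116) and 5000 (CCL186) cells per well, 24 h. Compound exposure was 72 h, DMSO ≤1% final. MTT 0.5 mg/ml for 3 h, formazan dissolved in DMSO, A590. IC50 came from sigmoidal survival curves, with 3 separate occasions per concentration. Ratio = IC50 CCL186 / IC50 of the cancer line.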

For data set [4], the system named is HCT-116. Kind of data set: Cell cycle arrest in human HCT116 cells released from G2 block assessed as accumulation at S phase at 15 uM after 24 hrs by flow cytometry. The data set is classed as functional.
Data set [5] is described as follows: Cytotoxicity against mouse Hepa-1c1c7 cells after 48 hrs by MTT assay. The class given is cell-based. The settings on record: hepa-1c1c7, 48 h. In a few lines: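 Murine hepatoma cells in α-MEM with 10% heat- and charcoal-treated fetal calf serum, passages 6–17; MTT read-out as for the cancer lines but with 48 h compound exposure. Highest concentration tested 25 µM. IC50 from survival-versus-concentration curve; mean and SD, n = 3.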
For orientation: Tetrazolium assays rely on reduction of a dye to a coloured formazan, in cell work by metabolically active cells.

The test system of data set [6] is HCT-116. Nature of the data set: Cell cycle arrest in human HCT116 cells released from G1 block assessed as accumulation at S phase at 15 uM after 24 hrs by flow cytometry. The data set is classed as functional.
Data set [7] has as its system HCT-116. Nature of the data set: Cell cycle arrest in human HCT116 cells released from G1 block assessed as accumulation at sub G1 phase at 15 uM after 24 hrs by flow cytometry. The data set is classed as functional.
In data set [8] the target is NAD(P)H dehydrogenase [quinone] 1 (Mus musculus) (UniProt Q64669). Kind of data set: Induction of NQO1 activity in mouse Hepa-1c1c7 cells assessed as induction ratio at 0.05 uM after 48 hrs by MTT assay relative to control. The data set is classed as cell-based. The procedure, abridged:
(§3)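 Hepa1c1c7 cells, 10,000 per well, 24 h, were then treated 48 h (DMSO ≤0.5%). Digitonin/EDTA lysates were assayed for menadione-dependent MTT-formazan formation using a G6P/G6PDH NADPH-generating mix with FAD at pH 7.4. The reaction ran 5 min, was stopped with dicoumarol, and read at A590. Degree of induction = (A test − blank)/(A control − blank). Ratios were read off the induction–concentration plot at the EROD test concentration.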

The nature of data set [9]: Selectivity ratio of IC50 for human CCL186 cells to IC50 for human HCT116 cells. The class given is ADME, cell-based, HCT-116. Conditions: CCL186 cells and HCT116 cells, read-out: Ratio IC50. The procedure, abridged:
as §2

Data set [10] relates to HCT-116. Nature of the data set: Cell cycle arrest in human HCT116 cells released from G2 block assessed as accumulation at sub G1 phase at 15 uM after 24 hrs by flow cytometry. The class given is functional.
The test system of data set [11] is HCT-116. Nature of the data set: Cell cycle arrest in human HCT116 cells released from G1 block assessed as accumulation at G1 phase at 15 uM after 24 hrs by flow cytometry. The class given is functional.
The test system of data set [12] is MCF7. Kind of data set: Antiproliferative activity against human MCF7 cells after 72 hrs by MTT assay. Conditions: MCF7, 72 h. The class given is functional, cell-based. The procedure, abridged: (§4)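 Cells seeded at 10,000 (MCF7), 4000 (HCT116) or 5000 (CCL186) per well and grown 24 h; MCF7 and CCL186 in EMEM with pyruvate, glutamine, 10% FBS; HCT116 in McCoy's 5A with 10% FBS. Compounds from DMSO stocks (≤1% DMSO final), 72 h exposure; MTT 0.5 mg/ml for 3 h, formazan in DMSO read at 590 nm. IC50 from sigmoidal survival curve, three separate occasions.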

For data set [13], the system named is HCT-116. Nature of the data set: Cell cycle arrest in human HCT116 cells released from G2 block assessed as accumulation at G2/M phase at 15 uM after 24 hrs by flow cytometry. The class given is functional.
The subject of data set [14] is HCT-116. Kind of data set: Antiproliferative activity against human HCT116 cells after 72 hrs by MTT assay. The class given is functional, cell-based. The settings on record: HCT-116, 72 h. In a few lines:
as §4

Data set [15] is described as follows: Antiproliferative activity against human CCL186 cells after 72 hrs by MTT assay. The settings on record: CCL186, 72 h. The class given is cell-based. In a few lines: as §4
For data set [16], the system named is HCT-116. Nature of the data set: Cell cycle arrest in human HCT116 cells released from G1 block assessed as accumulation at G2/M phase at 15 uM after 24 hrs by flow cytometry. The data set is classed as functional.
The target of data set [17] is T1, CYP1A1. Kind of data set: Induction of CYP1A1 activity in mouse Hepa-1c1c7 cells assessed as induction ratio at 0.5 uM after 48 hrs by EROD assay relative to control. The data set is classed as ADME, cell-based. In a few lines:
as §1

The target of data set [18] is NAD(P)H dehydrogenase [quinone] 1 (Mus musculus) (UniProt Q64669). Nature of the data set: Induction of NQO1 activity in mouse Hepa-1c1c7 cells assessed as induction ratio at 0.5 uM after 48 hrs by MTT assay relative to control. The data set is classed as cell-based. The procedure, abridged: as §3
For data set [19] the target is unchanged. Nature of the data set: Induction of NQO1 activity in mouse Hepa-1c1c7 cells assessed as induction ratio at 5 nM after 48 hrs by MTT assay relative to control. The data set is classed as cell-based. The procedure, abridged:
as §3

Data set [20] concerns the target T1, CYP1A1. Kind of data set: Induction of CYP1A1 activity in mouse Hepa-1c1c7 cells assessed as induction ratio at 5 nM after 48 hrs by EROD assay relative to control. The class given is ADME, cell-based. In a few lines:
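Hepa1c1c7 cells were seeded at 10,000 per well and grown 24 h. They were then exposed 48 h to compound (final DMSO 0.5% v/v) at about 4 × the NQO1 CD. After a PBS wash, cells got 5 µM 7-ethoxyresorufin plus 2 mM salicylamide in medium, 37 °C, 40 min. Resorufin was read at ex 530/em 590 nm, corrected for compound fluorescence. Ratio = (F treated − blank)/(F DMSO control − blank); mean ± SD, n = 3.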

Data set [21] in a line: Ratio of induction of NQO1 activity to induction of CYP1 activity in mouse Hepa-1c1c7 cells at 5 nM after 48 hrs.
Data set [22] deals with T1, CYP1A1. Kind of data set: Induction of CYP1A1 activity in mouse Hepa-1c1c7 cells assessed as induction ratio at 0.1 uM after 48 hrs by EROD assay relative to control. The class given is ADME, cell-based. In a few lines:
as §1

Data set [23] concerns the target NAD(P)H dehydrogenase [quinone] 1 (Mus musculus) (UniProt Q64669). Kind of data set: Induction of NQO1 activity in mouse Hepa-1c1c7 cells assessed as induction ratio at 0.1 uM after 48 hrs by MTT assay relative to control. The data set is classed as cell-based. The procedure, abridged: as §3

Sequence of NAD(P)H dehydrogenase [quinone] 1 (Mus musculus) (Q64669 whole entry): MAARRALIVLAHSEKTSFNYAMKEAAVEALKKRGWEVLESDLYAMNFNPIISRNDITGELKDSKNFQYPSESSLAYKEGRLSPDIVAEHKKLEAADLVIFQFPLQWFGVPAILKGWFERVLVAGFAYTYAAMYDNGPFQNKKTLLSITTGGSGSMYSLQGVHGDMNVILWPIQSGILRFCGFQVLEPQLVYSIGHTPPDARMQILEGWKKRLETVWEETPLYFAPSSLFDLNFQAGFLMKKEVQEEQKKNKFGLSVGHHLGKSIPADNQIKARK

Consider `O=C1Nc2cc(Cl)ccc2/C1=C\c1cccc(C(F)(F)F)c1`, for which the fold induction at 48 h, 0.05 µM in data set [1] worked out at 2.4. For the same molecule, the Activity in data set [2] stood at 53.47%; in data set [4] it was 8.05%; in data set [6], 7.1%; in [7], 12.39%; in data set [10], 10.62%; in [11] it was 65.55%. The Activity was 28.39% in data set [13] and 15.13% in data set [16]. Moreover, the “Ratio IC50” value in data set [3] was 1.7. The IC50 was determined as 1.1 µM in [5], 7.5 µM in [12], 3.8 µM in data set [14] and 6.6 µM in data set [15]. Also, the Ratio in data set [8] came out at 5.2. In data set [9], the selectivity ratio is 0.9.
For the molecule `COc1ccc(/C=C2/C(=O)Nc3ccccc32)cc1O`, the fold induction at 48 h, 0.5 µM in data set [17] was 2.66. The molecule also returned an IC50 in data set [5] of 11.9 µM. In addition, the Ratio in data set [18] came out at 3.13.
As to `O=C1Nc2cc(C(F)(F)F)ccc2/C1=C1\C(=O)Nc2ccc(F)cc21`, the IC50 in data set [5] is above 25 µM. The results for the Ratio in [19] and in data set [21] were 3.09 and 0.83, respectively. Further, the fold induction at 48 h, 0.005 µM in data set [20] was 3.72.
With `O=C1Nc2ccccc2/C1=C\c1ccc(C(F)(F)F)cc1`, in data set [22], the fold induction at 48 h, 0.1 µM amounted to 1.22. The molecule further registered an IC50 in data set [5] of 12 µM. Further, the Ratio in data set [23] was 2.74.
Take `O=C1Nc2cc(C(F)(F)F)ccc2/C1=C1\C(=O)Nc2ccc(Cl)cc21`: the IC50 in data set [5] is 9.8 µM. For the same molecule, the Ratio in [19] worked out at 2.96; in data set [21], 0.92. In [20], the fold induction at 48 h, 0.005 µM is 3.23.
As for `O=C1Nc2ccccc2/C1=C\c1cccc(Cl)c1`, in [17], the fold induction at 48 h, 0.5 µM was determined as 1.21. Further, inhibition in [5] was half-maximal at 5.9 µM (IC50). The Ratio in data set [18] was 4.47.
Consider `O=C1Nc2ccccc2/C1=C\c1cccc(C(F)(F)F)c1`, for which the fold induction at 48 h, 0.1 µM in data set [22] stood at 1.4. The molecule also gave an IC50 in data set [5] of 3.9 µM. Moreover, in [23], the Ratio turned out to be 3.85.

Usually fold induction stands for the signal under treatment as a multiple of the control signal. As a reminder, the IC50 is the concentration that inhibits the measured activity by half. A lower IC50 goes with greater potency in that assay.
